From PubChem
Rows were chosen to be rich in hits. Some 0.89% of all compounds tested hit in one or more screens of this group.
V-ATPase pH – alters yeast V-ATPase proton transport. S. cerevisiae, pHLuorin cytosolic pH fluorescence. response, % at 10 µM. hit rate 0.37% among 350,000. AID 504577; in the data active = response mostly above about 7.3%, no sharp cut-off; inactive = mostly below about 5.4%; note: actives read high
Arrestin-AP2 inh – blocks beta-arrestin peptide binding to AP2 adaptin; hit rate 0.31% among 340,000; inhibition, % at 10 µM; FITC-arrestin peptide / GST-AP2 beads, flow cytometry; AP2 beta2 appendage carries R879A mutation; AID 504490;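 active = inhibition above a set limit, near 3 SD of compounds lacking own fluorescence, cut at about 54% in these data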;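 note: plate controls were DMSO wells for no effect and 5 µM unlabelled arrestin peptide for full effect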
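System: GST-AP2 R879A glutathione beads | Also added: FITC-arrestin peptide, 50 nM | Times: 12 min plus 1 h, RT | Signal: Bead flow cytometry, FITC channel | Buffer or medium: PBS with 0.05% Tween 20 and 0.1% BSA | Read-out basis: Percent drop in bead-associated FITC signal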
T cell modulator – T cell immune modulators affecting CD8 T cell-vesicle binding. AID 2052. hit rate 0.068% among 330,000. response (vesicle binding), % at 7 µM. 2C CD8+ T cell-vesicle binding, flow cytometry; active compounds read low;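 active = response, share of CD8 T cells binding vesicles, and their 90th percentile fluorescence all below set limits, cut at about 80% in these data, passing the limit was not always enough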;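 note: values below 100% mean blocked vesicle binding to the CD8+ T cells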
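System: murine 2C transgenic CD8+ T lymphocytes; also added: QL9-loaded Drosophila micro-vesicles; times: binding 1.5 h at 37 °C; measured by: flow cytometry, PE anti-B7-1 (FL2) versus Alexa647 anti-CD8 (FL8), PFA-fixed; control set: Peptide-free naked vesicles (low) and QL9 vesicles with 0.7% DMSO vehicle (high)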
NTR1 agonist – agonists of human neurotensin receptor NTR1 | P30989 | NTR1-U2OS beta-arrestin-GFP spot imaging, agonist mode | activation, % at 20 µM | hit rate 0.17% among 330,000;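 active = activation at or above 40% of the spot to cytoplasm intensity ratio, with at least 20 cells analyzed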;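 note: 0% = DMSO without peptide and 100% = 100 nM NTR1 peptide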
Target sequence (P30989 whole entry, looked up): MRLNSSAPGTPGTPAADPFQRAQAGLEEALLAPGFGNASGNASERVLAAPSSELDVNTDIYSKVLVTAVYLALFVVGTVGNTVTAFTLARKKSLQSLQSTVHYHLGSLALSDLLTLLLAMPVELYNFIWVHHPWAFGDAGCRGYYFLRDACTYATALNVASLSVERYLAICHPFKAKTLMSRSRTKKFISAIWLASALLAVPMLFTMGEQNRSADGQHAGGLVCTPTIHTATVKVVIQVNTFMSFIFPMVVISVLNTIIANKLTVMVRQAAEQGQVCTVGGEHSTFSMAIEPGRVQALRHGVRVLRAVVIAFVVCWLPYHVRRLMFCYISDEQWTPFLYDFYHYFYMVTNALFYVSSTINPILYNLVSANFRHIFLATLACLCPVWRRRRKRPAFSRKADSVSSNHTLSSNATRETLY
MIN6 prolif-1 – induces beta-cell replication in MIN6 cells; MIN6 cells proliferation, ATPlite luminescence, 48 h; cells starved in 0.2% serum; 100% = growth in 10% serum; proliferation, % at 10 µM; hit rate 0.29% among 330,000;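 active = compounds whose signal lies at least 3.5 SD above the mean of all wells on their plate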;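 note: 0% = DMSO-treated cells in low-serum medium and 100% = 10% serum control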
Xi reactivation – X-chromosome reactivation activator | XiGFP mouse fibroblasts, % GFP-positive cells imaging, 3 d; cells co-treated with 5-aza-dC sensitizer; scaled so ellipticine positive control = 100% | activation, % at 7.58 µM | hit rate 0.055% among 360,000 | AID 743238;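 active = mean normalized replicate activation at least 10% and every replicate at or above 10%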;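 note: 0% = median of on-plate neutral control wells and 100% = ellipticine 6 µM median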
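Assay system: SV40-immortalized XiGFP fibroblast cells, line 68-5-11; buffer or medium: DMEM plus 5-aza-dC sensitizer; compound: one concentration, pinned; timing: compounds 3 days, fix/stain 15 min at room temperature; benchmarks: positive control ellipticine, 6 µM final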
MIN6 prolif-2 – confirmation of inducers of beta-cell replication in MIN6 cells; shares compounds with MIN6 prolif-1; MIN6 beta-cell proliferation, ATPlite luminescence, 48 h; cells kept in 0.2% serum; scaled between 0.2% and 10% serum; proliferation increase, % at 50 µM; 920 tested, under 10 active; AID 463095;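 active = proliferation increase above 40% at any of the four tested concentrations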
NTR1 ag conf – NTR1 (human) agonism, confirmed; shares compounds with NTR1 agonist; NTR1-U2OS beta-arrestin-GFP translocation imaging; activation, % at 20 µM; hit rate 38% among 480; AID 504550;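 active = mean activation at 20 µM of at least 40%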;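 note: 0% = DMSO without peptide and 100% = 100 nM NTR1 peptide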
* hit, by the source's call; i = inactive; · = no result shown.

SMILES	V-ATPase pH	Arrestin-AP2 inh	T cell modulator	NTR1 agonist	MIN6 prolif-1	Xi reactivation	MIN6 prolif-2	others
COc1ccc(OC)c(N2C(=O)NC(=O)/C(=C\c3ccc([N+](=O)[O-])s3)C2=O)c1	133*	-1	151	-2	-6	1	·
CCN1C(=O)NC(=O)/C(=C\c2cn(CC(=O)N3CCCC3)c3ccccc23)C1=O	0	-3	462	3	0	0	·
CN1[C@@H]2CN(S(C)(=O)=O)C[C@H]1C2c1ccccc1 (some centres undefined)	·	·	·	·	·	0	·
CCN(CC)C(=O)COc1cc(C)cc2oc(=O)c3c(c12)CCCC3	1	16	153	1	6.6*	0	2
O=C(Cc1ccccn1)N1CCCCN2[C@H](C1)[C@@H](c1ccc(C#Cc3ccccc3)cc1)[C@@H]2CO	·	·	·	·	·	0	·
c1ccc(P(c2ccccc2)c2ccccn2)cc1	-4	35	102	1	5.8*	0	-2
CCOC(=O)C1(CCc2ccccc2)CCN(Cc2ccc3c(c2)OCCO3)CC1	-2	4	227	6	-4	0	·
O=c1oc2ccccc2c(O)c1C(c1ccccn1)c1c(O)c2ccccc2oc1=O	0	7	601	3	8.0*	0	-4
Cn1c(O)c(C=NCCN2CCN(C(=O)c3ccccc3)CC2)c(=O)n(C)c1=O	0	6	378	1	9.6*	·	1
O=C(N/N=C/c1c(O)n(Cc2ccco2)c(=O)[nH]c1=O)c1ccccc1O	-2	-4	423	1	8.0*	1	-5
CC1=CC(=C2C(=O)NC(=S)NC2=O)C=C(C(F)(F)F)N1Cc1ccccc1	1	11	180	0	-2	0	·
COc1ccc2c(c1)/C(=C/c1cnc[nH]1)C(=O)N2	-4	2	643	6	19*	0	-3
c1ccc(-c2cc(-c3ccccc3)[n+](-c3ccccc3)c(-c3ccccc3)c2)cc1	6	2	203	67*	-6	1	·	NTR1 ag conf=65*
CC(Cc1ccccc1)NC(=O)/C=C/C(=O)O (centres undefined)	·	-2	290	0	7.3*	0	0
C[C@]12CCC3C(CC[C@H]4C[C@@H](O)CC[C@]34C)C1C/C(=N/O)[C@@H]2O (some centres undefined)	8	23	802	0	-4	0	·
CCC(=NCCN1CCOCC1)c1c(O)n(-c2ccccc2C)c(=O)[nH]c1=O	-2	9	216	0	0	·	·
CC(C)NC(=O)N1C[C@@H]2C(c3ccccc3)[C@H](C1)N2C (some centres undefined)	·	·	·	·	·	0	·
CC(=NCCN1CCOCC1)c1c(O)n(-c2ccccc2C)c(=O)[nH]c1=O	1	-7	i	0	12*	·	-1
OC[C@@H]1Nc2ccc(C#Cc3cccnc3)cc2[C@@H]2NCC[C@H]12	·	·	·	·	·	0	·
CCCCC(=O)N/N=C/c1c(O)n(Cc2ccco2)c(=O)[nH]c1=O	-1	3	398	1	-2	0	·
CC(=O)N1C[C@@H]2C(c3ccccc3)[C@H](C1)N2CC1CC1 (some centres undefined)	·	·	·	·	·	0	·
Nc1ccc2ccc3cccc[n+]3c2c1	-75	16	452	0	-1	0	·
COC(=O)[C@@H]1[C@@H](CO)[C@@H]2Cn3c(ccc(-c4ccccc4F)c3=O)[C@H]1N2C(C)=O	·	·	·	·	·	0	·
COc1cc2occc2c2oc(=O)ccc12	1	1	i	0	-1	0	·
CNC(=O)O/N=C/c1nn(C(=O)C(C)(C)C)cc1Br	0	2	261	0	5.1*	0	-2
SMILES	V-ATPase pH	Arrestin-AP2 inh	T cell modulator	NTR1 agonist	MIN6 prolif-1	Xi reactivation	MIN6 prolif-2	others
CN(C)c1ccc(C=C2C(=O)NC(=O)NC2=O)cc1[N+](=O)[O-]	2	5	448	2	1	0	·
CS(=O)(=O)N1CC2NC(C1)C2c1ccc(Br)cc1 (centres undefined)	·	·	·	·	·	0	·
C=CCN1[C@@H]2CN(CC(F)(F)F)C[C@H]1C2c1ccc(Br)cc1 (some centres undefined)	·	·	·	·	·	0	·
O=C1NC(=O)C(=Cc2ccc(SC3CCCCC3)o2)C(=O)N1	-9	2	183	50*	3	1	·	NTR1 ag conf=68*
C[C@]12CCC3C(CC[C@H]4C[C@H](O)CC[C@]34C)C1CC(=O)[C@@H]2O (some centres undefined)	13*	4	487	1	0	0	·
COc1ccc(OC)c(N=Cc2c(O)n(Cc3ccccc3)c(=S)[nH]c2=O)c1	1	11	i	59*	-1	0	·	NTR1 ag conf=65*
O=c1c(C=NCc2cccs2)c(O)n(C2CCCCC2)c(=O)n1C1CCCCC1	0	3	758	30	-6	·	·
N=C(N)c1c(O)n(C2CCCCC2)c(=O)n(C2CCCCC2)c1=O	-4	22	497	54*	-4	·	·	NTR1 ag conf=36
CC1=CC(=C2C(=O)NC(=O)NC2=O)C=C(C(F)(F)F)N1Cc1ccccc1	·	14	182	0	9.2*	0	4
CCC1(OC(=O)c2ccccc2)CC(C)N(C)CC1C (centres undefined)	-1	36	153	0	7.0*	0	-3
COC(=O)C[C@]1(C(=O)OC)CN(C#N)N(c2ccc(Cl)cc2)C12c1ccccc1-c1ccccc12	-6	22	249	41*	-4	·	·	NTR1 ag conf=62*
COC(=O)[C@@H]1[C@@H](C(=O)OC)C2(c3ccccc3-c3ccccc32)N(c2ccc(Cl)cc2)N1C#N	-5	24	207	35	-4	·	·
COC(=O)[C@@H]1[C@@H](CO)[C@@H]2Cn3c(ccc(-c4ccccc4F)c3=O)[C@H]1N2CC1CCCC1	·	·	·	·	·	0	·
O=C1NC(=O)N(c2ccccc2F)C(=O)/C1=C/c1cn(CC(=O)N2CCOCC2)c2ccccc12	·	·	216	42*	1	0	·	NTR1 ag conf=32
CC(C)CCNC(=O)c1c(N)n(CC2CCCO2)c2nc3ccccc3nc12 (centres undefined)	3	2	385	43*	-6	·	·	NTR1 ag conf=30
COc1cc2ccc(=O)oc2c2ccoc12	-1	21	808	6	12*	0	0
CS(=O)(=O)N1C[C@@H]2C(c3ccccc3)[C@H](C1)N2CC1CC1 (some centres undefined)	·	·	·	·	·	0	·
Cc1ccc(-n2c(-c3cccs3)nc3ccccc3c2=O)cc1	·	-19	430	2	9.3*	·	-4
